Laboratory results: ChEMBL document CHEMBL4251649, “Discovery and optimization of phthalazinone derivatives as a new class of potent dengue virus inhibitors” (Eur J Med Chem, 2018)

Legend:
[1] = Selectivity index, CC50 for human HuH7 cells to IC50 for DENV2 D2Y98P; type: toxicity; settings: read-out: Ratio CC50/IC50
Method in brief: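 SI is calculated as CC50 (MTT cytotoxicity in Huh7) divided by IC50 (qRT-PCR of DENV-2 D2Y98P supernatant RNA, Huh7, MOI 2, 48 h).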

[2] = tested on: dengue virus type 2; experiment: Antiviral activity against DENV2 D2Y98P infected in human HuH7 cells assessed as inhibition of viral RNA replication incubated for 48 hrs by qRT-PCR method; type: functional, organism-based; settings: Huh-7, 48 h
Method in brief: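 Huh7 cells (4×10^4/well, 2% FBS DMEM, overnight) infected with DENV-2 D2Y98P at MOI 2 for 2 h, washed, then given compound in fresh medium; after 48 h the supernatant viral genomic RNA was extracted and quantified by one-step qRT-PCR; IC50 and IC90 were taken as 50% and 90% inhibition of RNA replication.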

[3] = Cytotoxicity against human HuH7 cells assessed as reduction in cell viability after 48 hrs by MTT assay; type: cell-based, Huh-7
Method in brief: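 The Huh7 cells were seeded and treated with compound in the same way as the antiviral assay, and viability was read by MTT reduction. CC50 is the compound concentration that lowered the readout to half of the no-compound control.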

[4] = tested on: Mus musculus; experiment: AUClast in CD-1 mouse at 2 mg/kg, iv; type: ADME, organism-based; design: dose 2 mg/kg, time 0 - last, route intravenous; settings: in vivo
Method in brief: (§1)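 Male CD-1 mice (18–22 g, n=3/group), fasted 12 h, were given 2 mg/kg IV. Femoral-vein blood (EDTA) was collected at 3 min, 0.25, 0.75, 2, 4, 8 and 24 h. Plasma was mixed with methanol:acetonitrile (1:1), stored at -20°C, and analysed by non-compartmental methods.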

[5] = Half life in CD-1 mouse at 10 mg/kg, po; type: ADME, organism-based; settings: in vivo
Method in brief: (§2)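 Male CD-1 mice (18–22 g, n=3/group), fasted 12 h and fed 2 h after dosing, received 10 mg/kg orally. Femoral-vein blood (EDTA) was drawn at 0.25, 0.5, 1, 2, 4, 8 and 24 h. Plasma was mixed with methanol:acetonitrile (1:1) and stored at -20°C. Parameters came from non-compartmental analysis.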

[6] = tested on: Mus musculus; experiment: Plasma clearance in CD-1 mouse at 2 mg/kg, iv; type: ADME, organism-based; settings: in vivo; method in brief: as §1
[7] = AUClast in CD-1 mouse at 10 mg/kg, po; type: ADME, organism-based; design: dose 10 mg/kg, time 0 - last, route oral; settings: in vivo; method in brief: as §2
[8] = Cmax in CD-1 mouse at 10 mg/kg, po; type: ADME, organism-based; design: dose 10 mg/kg, route oral; settings: in vivo; method in brief: as §2
[9] = Tmax in CD-1 mouse at 10 mg/kg, po; type: ADME, organism-based; settings: in vivo; method in brief: as §2
[10] = tested on: Mus musculus; experiment: Volume of distribution at steady state in CD-1 mouse at 2 mg/kg, iv; type: ADME, organism-based; settings: in vivo; method in brief: as §1
[11] = Oral bioavailability in CD-1 mouse at 10 mg/kg; type: ADME, organism-based; settings: in vivo; method in brief: as §2
[12] = tested on: Mus musculus; experiment: Half life in CD-1 mouse at 2 mg/kg, iv; type: ADME, organism-based; settings: in vivo; method in brief: as §1

Compound | IC50 [2] | IC90 [2] | selectivity ratio [1] | CC50 at 48 h [3] | also measured
CN(C)CCCCOC(=O)Nc1ccc(Cn2nc(-c3ccc(C#N)cc3)c3ccccc3c2=O)cc1 | 0.7 µM | 7.07 µM | 52.8 | 37 µM | 
CN(C)CCCCOC(=O)Nc1ccc(Cn2nc(-c3cccnc3)c3ccccc3c2=O)cc1 | 6.32 µM | 30.2 µM | 10.7 | 68 µM | 
CN(C)CCCCOC(=O)Nc1ccc(Cn2nc(-c3cnn(C)c3)c3ccccc3c2=O)cc1 | 6.53 µM | 43.3 µM | 8.5 | 55.9 µM | 
CN(C)CCCCOC(=O)Nc1ccccc1Cn1nc(-c2ccc(F)cc2)c2ccccc2c1=O | 2.83 µM | 13.2 µM | 17.1 | 48.5 µM | 
CN(C)CCCCOC(=O)Nc1ccc(Cn2nc(-c3ccccc3F)c3ccccc3c2=O)cc1 | 1.32 µM | 8.79 µM | 39.8 | 52.5 µM | 
CN(C)CCCC(=O)Nc1ccc(Cn2nc(-c3ccc(F)cc3)c3ccccc3c2=O)cc1 | 1 µM | 8.42 µM | 38.2 | 38.2 µM | 
CN(C)CCCCOC(=O)Nc1ccc(Cn2nc(-c3cccc(C#N)c3)c3ccccc3c2=O)cc1 | 1.72 µM | 5.09 µM | 10 | 17.2 µM | 
CN(C)CCCCNC(=O)Nc1ccc(Cn2nc(-c3ccc(F)cc3)c3ccccc3c2=O)cc1 |  |  | 10.7 | 46.6 µM | 
CCCCOC(=O)Nc1ccc(Cn2nc(-c3ccc(F)cc3)c3ccccc3c2=O)cc1 |  |  | 14.3 | 19.5 µM | 
CN(C)CCCCOC(=O)Nc1ccc(Cn2nc(-c3ccc(F)cc3)c3ccccc3c2=O)cc1 | 0.62 µM | 4.27 µM | 30.7 | 19 µM | 

More lines, in order of falling IC50 [2], values ahead:

IC50 [2] | IC90 [2] | Compound | selectivity ratio [1] | CC50 at 48 h [3] | also measured
22.9 µM | 40.9 µM | CN(C)CCCCOC(=O)Nc1ccc(Cn2nc(-c3ccncc3)c3ccccc3c2=O)cc1 | 2.7 | 62.7 µM | 
20 µM | > 80 µM | Nc1ccc(Cn2nc(-c3ccc(F)cc3)c3ccccc3c2=O)cc1 | > 4 | > 80 µM | 
5.52 µM | 12.4 µM | CN(C)CCCCOC(=O)Nc1ccc(Cn2nc(-c3ccccc3C#N)c3ccccc3c2=O)cc1 | 16.4 | 90.7 µM | 
2.68 µM | 6.09 µM | CN(C)CCCCOC(=O)Nc1ccc(Cn2nc(-c3ccccc3)c3ccccc3c2=O)cc1 | 5.99 | 16 µM | 
1.99 µM | 3.37 µM | CN(C)CCCCOC(=O)Nc1ccc(Cn2nc(-c3ccccc3C(F)(F)F)c3ccccc3c2=O)cc1 | 18 | 35.7 µM | 
1.94 µM | 5.88 µM | COc1ccc(-c2nn(Cc3ccc(NC(=O)OCCCCN(C)C)cc3)c(=O)c3ccccc23)cc1 | 10.5 | 20.3 µM | 
1.51 µM | 8.24 µM | CN(C)CCCCOC(=O)Nc1ccc(Cn2nc(-c3cccc(F)c3)c3ccccc3c2=O)cc1 | 24.7 | 37.4 µM | 
1.47 µM | 6.61 µM | CN(C)CCCCOC(=O)Nc1ccc(Cn2nc(-c3ccc(C(F)(F)F)cc3)c3ccccc3c2=O)cc1 | 2.3 | 3.36 µM | 
1.4 µM | 5.44 µM | COc1ccccc1-c1nn(Cc2ccc(NC(=O)OCCCCN(C)C)cc2)c(=O)c2ccccc12 | 32 | 44.8 µM | 
1.34 µM | 12.6 µM | CN(C)CCCCOC(=O)Nc1ccc(-n2nc(-c3ccc(F)cc3)c3ccccc3c2=O)cc1 | 16.2 | 21.8 µM | 
1.27 µM | 5.57 µM | CC(c1ccc(NC(=O)OCCCCN(C)C)cc1)n1nc(-c2ccc(F)cc2)c2ccccc2c1=O (stereo not given) | 11.9 | 15.2 µM | 
0.64 µM | 4.65 µM | CN(C)CCCCOC(=O)Nc1cccc(Cn2nc(-c3ccc(F)cc3)c3ccccc3c2=O)c1 | 13.3 | 8.51 µM | 
0.6 µM | 62.4 µM | CN(C)CCCCOC(=O)Nc1ccc(Cn2nc(-c3cncnc3)c3ccccc3c2=O)cc1 | 109 | 65.3 µM | 
0.34 µM | 1.58 µM | COc1cccc(-c2nn(Cc3ccc(NC(=O)OCCCCN(C)C)cc3)c(=O)c3ccccc23)c1 | 51.8 | 17.6 µM | 
0.13 µM | 1.15 µM | CN(C)CCCCOC(=O)Nc1ccc(Cn2nc(-c3cccc(C(F)(F)F)c3)c3ccccc3c2=O)cc1 | 89.2 | 11.6 µM | AUClast [4]: 505 ng·h/mL; half-life [5]: 2.91 h; CL [6]: 0.833 mL/min/kg; AUC(0-t) [7]: 883 ng·h/mL; Cmax [8]: 94.5 ng/mL; Tmax [9]: 8 h; Vdss [10]: 17.137 L/kg; bioavailability [11]: 34.9%; t1/2 [12]: 4.33 h
